# From ChEMBL document CHEMBL1250540, “Design, synthesis, and binding of homologated truncated 4'-thioadenosine derivatives at the human A3 adenosine receptors” (Bioorg Med Chem, 2010)
# Key:
# Format in all cases: cell-based
# [1] = molecular target: T1, Adenosine receptor A1 (Homo sapiens) (UniProt P30542); test: Displacement of [3H]R-PIA from human adenosine A1 receptor expressed CHO cells at 10 uM after 60 mins by gamma counting relative to NECA
# T1 sequence (whole entry): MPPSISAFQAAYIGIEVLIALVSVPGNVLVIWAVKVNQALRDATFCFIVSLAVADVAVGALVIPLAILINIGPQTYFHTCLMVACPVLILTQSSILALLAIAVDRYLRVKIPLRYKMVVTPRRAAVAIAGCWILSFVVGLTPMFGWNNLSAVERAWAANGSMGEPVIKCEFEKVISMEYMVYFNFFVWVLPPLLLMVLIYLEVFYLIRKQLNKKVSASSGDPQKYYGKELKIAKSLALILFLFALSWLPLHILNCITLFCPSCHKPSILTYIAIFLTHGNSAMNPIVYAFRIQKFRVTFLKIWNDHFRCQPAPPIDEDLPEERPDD
# Procedure, shortened: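 Membranes from CHO cells stably expressing human A1AR were incubated with 1 nM [3H]PIA at 25 °C for 60 min in 50 mM Tris–HCl (pH 7.4) with 10 mM MgCl2. Nonspecific binding was defined with CPA. Results are mean ± sem, n = 3–5.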
# [2] = molecular target: Adenosine receptor A2a (Homo sapiens) (UniProt P29274); test: Displacement of [3H]CGS 21680 from human adenosine A2A receptor expressed HEK293 cells at 10 uM after 60 mins by gamma counting relative to NECA
# Chain of Adenosine receptor A2a (Homo sapiens) (P29274 whole entry): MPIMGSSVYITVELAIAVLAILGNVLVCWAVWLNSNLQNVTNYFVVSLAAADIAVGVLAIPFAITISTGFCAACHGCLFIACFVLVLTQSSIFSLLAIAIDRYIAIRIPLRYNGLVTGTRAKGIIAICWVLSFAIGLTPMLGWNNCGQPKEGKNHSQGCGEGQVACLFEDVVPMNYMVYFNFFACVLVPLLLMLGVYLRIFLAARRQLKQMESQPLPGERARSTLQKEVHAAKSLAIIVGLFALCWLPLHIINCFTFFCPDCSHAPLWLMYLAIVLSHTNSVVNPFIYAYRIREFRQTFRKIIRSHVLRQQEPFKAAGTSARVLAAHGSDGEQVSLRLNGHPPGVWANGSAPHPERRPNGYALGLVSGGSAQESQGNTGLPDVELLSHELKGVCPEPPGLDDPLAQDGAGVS
# Procedure, shortened: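 Membranes from HEK-293 cells stably expressing human A2AAR were incubated with 15 nM [3H]CGS21680 at 25 °C for 60 min in 50 mM Tris–HCl (pH 7.4) with 10 mM MgCl2. Incubation was stopped by GF/B filtration. Results are mean ± sem, n = 3–5.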
# [3] = molecular target: T2, Adenosine receptor A3 (Homo sapiens) (UniProt P0DMS8); test: Displacement of [125I]I-AB-MECA from human adenosine A3 receptor expressed CHO cells at 10 uM after 60 mins by gamma counting relative to NECA
# T2 sequence (whole entry): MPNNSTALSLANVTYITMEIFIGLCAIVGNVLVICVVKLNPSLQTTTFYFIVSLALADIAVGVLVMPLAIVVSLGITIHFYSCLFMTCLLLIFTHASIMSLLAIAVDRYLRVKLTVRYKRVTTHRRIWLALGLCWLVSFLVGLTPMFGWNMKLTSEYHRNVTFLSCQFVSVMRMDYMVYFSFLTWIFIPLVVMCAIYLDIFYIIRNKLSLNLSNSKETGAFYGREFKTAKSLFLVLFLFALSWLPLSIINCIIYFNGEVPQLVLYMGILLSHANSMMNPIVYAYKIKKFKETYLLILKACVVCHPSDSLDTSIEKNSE
# Procedure, shortened: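 Competition binding used membranes from CHO cells stably expressing human A3AR with 0.5 nM [125I]I-AB-MECA and test nucleoside in 50 mM Tris–HCl (pH 7.4) with 10 mM MgCl2 and 1 mM EDTA, at 25 °C for 60 min. Nonspecific binding was defined with Cl-IB-MECA. Percent inhibition was taken at a single concentration. Results are mean ± sem, n = 3–5.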
Compound,inhibition [1],inhibition [2],inhibition [3]
O[C@@H]1[C@H](O)CS[C@H]1Cn1cnc2c(NCc3cccc(I)c3)ncnc21,9.6%,18.2%,13.9%
O[C@@H]1[C@H](O)CS[C@H]1Cn1cnc2c(NCc3cccc(F)c3)ncnc21,0.3%,14%,8.7%
O[C@@H]1[C@H](O)CS[C@H]1Cn1cnc2c(NCc3cccc(Br)c3)nc(Cl)nc21,23.6%,2%,21%
O[C@@H]1[C@H](O)CS[C@H]1Cn1cnc2c(NCc3cccc(Br)c3)ncnc21,6.6%,25.8%,6.1%
O[C@@H]1[C@H](O)CS[C@H]1Cn1cnc2c(NCc3cccc(F)c3)nc(Cl)nc21,7.9%,12%,17.6%

# Next, values leading:
inhibition [1],inhibition [2],inhibition [3],Compound
3.2%,11%,13.6%,O[C@@H]1[C@H](O)CS[C@H]1Cn1cnc2c(NCc3cccc(Cl)c3)nc(Cl)nc21
16.4%,18.4%,10%,O[C@@H]1[C@H](O)CS[C@H]1Cn1cnc2c(NCc3cccc(I)c3)nc(Cl)nc21
3.3%,13%,8.9%,O[C@@H]1[C@H](O)CS[C@H]1Cn1cnc2c(NCc3cccc(Cl)c3)ncnc21
